Efflux pump inh – inhibitors of Candida antifungal efflux pumps expressed in yeast | inhibition, % at 10 µM | S. cerevisiae Candida pump triplex, Nile Red efflux | actives 0.44% (n = 330,000);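 active = plate passing quality check with inhibition over a set limit, or well fluorescence over plate mean plus 4 SD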;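 also: Nile Red retained in pooled yeast measured as flow cytometry median fluorescence; 0% = buffer negative control and 100% = Enniatin B positive control; higher means more Nile Red kept so more efflux inhibition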
Cneo AK release – Cryptococcus neoformans lysis via adenylate kinase release; C. neoformans lysis, adenylate kinase release luminescence, 4 h; normalised: neutral wells 0, clomiphene wells 100; lysis activity, % at 15 µM; actives 0.2% (n = 360,000); AID 651654;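 active = mean lysis activity across replicates of at least 80%, whatever share of replicates individually reach that level; inactive = mean lysis activity below 80%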
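Material: C. neoformans cells | Amount: Yeast cell density of 5 × 10^6 cells/mL | Medium: Fresh YPD growth medium | Dosing: Single dose | Times: Static 4 h at 37 °C with compound, 1 h detection | Detection: AK luminescence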
Mot1-301 SUMO – inhibitors of SUMOylation pathway: yeast Mot1-301 growth rescue | S. cerevisiae Mot1-301 growth rescue, ATP luminescence, 38.5C; percent above DMSO median, 100 means doubled | growth rescue, % at 18.8 µM | actives 1% (n = 320,000);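 active = every valid replicate shows activation above 250% relative to neutral control wells; inactive = the rest, any valid replicate at or below 250%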;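 also: OY570 slx delta 5 strain wells were the positive control but not used for scaling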
Statin myotox sup – suppression of simvastatin myotoxicity. rescue of ATP level, % at 7.49 µM. C2C12 myotubes + simvastatin, ATP luminescence, 48 h; scaled: DMSO 0, geranylgeraniol control 100. AID 602340. actives 0.78% (n = 330,000);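 active = mean ATP rescue above about 67%, or every replicate alone reaching that limit, limit read from the data, passing the limit was not always enough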;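 also: myotubes were challenged with 10 µM simvastatin during compound exposure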
Cmpd fluor yeast – counter-screen for efflux pump inhibitors: compound fluorescence; shares compounds with Efflux pump inh; S. cerevisiae AD/pABC3, flow cytometry; fluorescence ratio to DMSO, % at 10 µM; actives 4% (n = 1,700); AID 588517;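 active = fluorescence ratio to DMSO above its plate's cutoff, the plate mean ratio plus 5 SD, cut at about 210% in these data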;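 also: unstained yeast with no Nile Red so the signal is compound autofluorescence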
Mdr1 pump inh – inhibitors of Candida albicans Mdr1 efflux pump; shares compounds with Efflux pump inh; S. cerevisiae AD/CaMDR1, Nile Red efflux, flow cytometry; inhibition, % at 10 µM; actives 1% (n = 1,700); AID 588518; in the data active = inhibition above about 26%;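 also: 0% = DMSO vehicle and 100% = reference inhibitor; higher means more Nile Red retained so more efflux inhibition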
CaCdr2 efflux inh – inhibitors of Candida albicans Cdr2 efflux pump. Nile Red retention ratio vs DMSO, % at 10 µM. actives 4% (n = 1,700). S. cerevisiae AD/CaCDR2, Nile Red retention, flow cytometry. shares compounds with Efflux pump inh; in the data active = Nile Red retention ratio vs DMSO above about 190%;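 also: higher ratio means more blocking of Cdr2 efflux of the dye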
CaCdr1 efflux inh – blocks the Candida albicans Cdr1 efflux pump in yeast; actives 1% (n = 1,700); S. cerevisiae AD/CaCDR1, Nile Red efflux, flow cytometry; inhibition, % at 10 µM; AID 588522; shares compounds with Efflux pump inh;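 active = inhibition above the screen-wide mean plus twice its standard deviation, cut at about 32% in these data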
* = called active by the depositor; ? = inconclusive; / = no result given; + = active, no number. Most compounds without a hit are left out; they make up all but 1.8% or so of the library.

SMILES	Efflux pump inh	Cneo AK release	Mot1-301 SUMO	Statin myotox sup	Cmpd fluor yeast	Mdr1 pump inh	CaCdr2 efflux inh	CaCdr1 efflux inh
CCNC(=O)Nc1ccc2c(c1)C(=O)N(C)[C@H]1CC[C@@H](CC(=O)N[C@H](C)c3ccccc3)O[C@H]1CO2	/	-11.0	/	12.3	/	/	/	/
Cc1ccc(CNC(=O)c2cc(-c3ccccc3C)nn2CC2CC(c3cccnc3)=NO2)cc1 (centres undefined)	0.1	-3.0	5.9	3.2	/	/	/	/
O=C(N/N=C/C=C\c1ccco1)c1ccccn1	-0.1	/	-9.7	/	/	/	/	/
CCNC(=O)C[C@H]1CC[C@@H]2[C@@H](COc3ccc(NC(=O)c4ccc(F)c(F)c4)cc3C(=O)N2C)O1	/	-0.9	/	27.0	/	/	/	/
CN(C)c1ccc(/C=C/c2cc[n+](C)cc2)cc1	129.5*	/	5.9	/	+	+	488.4*	+
Cc1ccc(-n2nc(C)c(NC(=O)CCl)c2C)cc1	10.2*	-1.3	12.7	-6.5	98.6	-0.1	103.6	2.2
Cc1ccccc1NC(=O)c1ccc(NC(=O)c2ccco2)cc1	0.0	2.7	-12.6	-6.4	112.7	0.1	98.5	0.0
COc1cc(/C=C2\SC(=S)N(NC(=O)c3cccnc3)C2=O)ccc1O	0.0	/	61.5	/	103.1	-0.1	107.2	0.0
c1cc2ccc3ccc(CN4CCOCC4)c4ccc(c1)c2c34	1.1*	-1.2	52.7	-5.6	105.8	0.0	100.7	0.1
O=C(c1cc(-c2ccncc2)nc2ccc(Br)cc12)N1CCN(c2ccccn2)CC1	-0.1	3.2	11.8	/	/	/	/	/
O=C(NNC(=O)c1csc(N2CCOCC2)n1)c1cccnc1	0.0	0.9	84.8	-4.3	/	/	/	/
Cc1ccc2nc(NC(=O)CSc3nc4ccccc4o3)sc2c1	0.6*	2.8	58.8	3.3	153.8	0.9	127.2	-0.1
O=[N+]([O-])c1ccc(Oc2cccc3cccnc23)c([N+](=O)[O-])c1	0.9*	/	5.6	/	122.8	-0.2	122.9	0.1
Cc1ncc(C(=O)O)c(C(=O)O)c1N	5.5*	-1.4	-4.0	4.2	114.6	-0.3	108.3	0.1
C=CCn1c(=S)[nH]c2sccc2c1=O	0.8*	/	-0.6	/	94.8	-0.2	98.5	0.0
Cc1cc(/C=C2\SC(=O)N(C)C2=O)c(C)n1-c1ccc(O)cc1	0.1	-7.9	19.4	3.2	/	/	/	/
COCCNC(=O)/C(C#N)=C/C(C)=C/c1ccccc1	16.6*	/	-9.1	/	98.9	-0.2	102.2	0.0
N#CCCn1cc(/C=N/O)c(-c2ccc(Cl)cc2)n1	6.7*	3.9	-18.6	-11.3	104.5	-0.3	102.9	0.0
COc1ccc(-c2ccc3c(c2)[C@@H]2[C@@H](CCN2C(=O)c2ccc4c(c2)OCO4)[C@@H](CO)N3)cc1	/	-8.5	/	?	/	/	/	/
Nn1cnc2cc3ccccc3cc2c1=O	0.0	-0.3	273.4	18.6	/	/	/	/
C[C@H](O)C#Cc1ccc2c(c1)O[C@@H](CN(C)Cc1cncnc1)[C@@H](C)CN([C@@H](C)CO)S2(=O)=O	/	-3.9	/	-5.5	/	/	/	/
Cc1ccc(NC2CCCN(C(=O)CCCN3CCCCC3=O)C2)cc1C (centres undefined)	0.6	-0.7	-12.6	/	/	/	/	/
O=C(Oc1c(-c2ccccc2)c(=O)n2c3c(cccc13)CC2)c1ccco1	-0.1	-0.6	-2.7	/	96.6	-0.4	106.3	0.1
CCOc1ccc(-c2c(C(=O)N/N=C(\C)c3ccccc3OC)nnn2-c2nonc2N)cc1	0.0	2.9	-5.8	-30.6	97.8	-0.2	92.0	-0.1
Cc1cccc(NC(=O)/C(C#N)=C/c2cn(CC(=O)NCc3ccco3)c3ccccc23)c1C	11.1*	/	6.5	-20.6	105.8	0.1	116.0	0.1
SMILES	Efflux pump inh	Cneo AK release	Mot1-301 SUMO	Statin myotox sup	Cmpd fluor yeast	Mdr1 pump inh	CaCdr2 efflux inh	CaCdr1 efflux inh
COc1ccc(S(=O)(=O)N2CCOCC2)cc1NC(=O)COC(=O)CC1CC2CCC1C2 (centres undefined)	0.8*	-0.7	-16.3	13.6	105.0	-0.2	90.9	0.2
Cc1cccc(C)c1NC(=O)C1CC2CCC1C2 (centres undefined)	0.8*	0.5	-7.9	/	113.1	0.3	120.5	0.1
COc1ccc(/C=N\NC(=O)c2ccccc2OC)cc1COc1c(F)c(F)c(F)c(F)c1F	9.2*	0.0	-14.6	-14.8	98.6	-0.3	101.5	-0.4
Cc1ccccc1OCC(=O)Nc1nnc(-c2ccncc2)s1	-0.1	/	3.6	/	101.1	-0.1	114.4	0.3
COc1ccc(S(=O)(=O)N(C)C[C@H]2Oc3ncc(-c4ccncc4)cc3C(=O)N([C@H](C)CO)C[C@@H]2C)cc1	/	2.3	/	-9.9	/	/	/	/
CC(=O)N1CCN(c2ccc(S(=O)(=O)NCCN(C(C)C)C(C)C)cc2[N+](=O)[O-])CC1	0.2	/	7.9	-1.2	/	/	/	/
COC(=O)/C=C/c1c(C)[nH]c(=O)[nH]c1=O	0.0	/	-45.3	1.8	/	/	/	/
COc1ccc(C(=O)NNC(=O)C23CC4CC(CC(C4)C2)C3)cc1OC	0.0	0.8	-2.7	0.2	/	/	/	/
Cc1nn(C)c(C)c1/C=N/NC(=O)CCn1cc([N+](=O)[O-])cn1	13.8*	/	14.9	/	93.4	-0.2	95.6	-0.1
COc1ccc(OCCCC(=O)NC(C)c2ccccc2)cc1 (centres undefined)	-0.2	-2.7	-12.8	13.3	/	/	/	/
O=C(Nc1cccc(NC(=O)c2ccco2)c1)c1ccc2c(c1)OCO2	-0.2	-2.1	-23.5	3.7	/	/	/	/
Nc1nc(N)c(N=Nc2ccc(Cl)cc2)c(=O)[nH]1	0.0	3.4	/	/	/	/	/	/
CS(=O)(=O)N1CCC(C(=O)N2CCc3ccccc3C2)CC1	-0.1	0.2	-13.0	-1.0	/	/	/	/
Cc1c(O)ccc2c(=O)c(Oc3ccccc3)coc12	0.1	-3.0	10.8	2.1	/	/	/	/
COc1ccc(NC(=O)COC(=O)c2cc(OC)c(OC)c(OC)c2)c([N+](=O)[O-])c1	-0.1	-0.7	-31.2	/	/	/	/	/
O=C(Nc1ccccc1)c1ccc2c(c1)OCCO2	-0.1	/	-20.6	-13.6	/	/	/	/
CCN(CC)CCCn1c(=S)[nH]c2cc(Cl)ccc2c1=O	-0.1	2.6	-9.1	2.9	/	/	/	/

From PubChem
